Results reported in ChEMBL document CHEMBL2046346, “Discovery of phenylpropanoic acid derivatives containing polar functionalities as potent and orally bioavailable G protein-coupled receptor 40 agonists for the treatment of type 2 diabetes” (J Med Chem, 2012).
pEC50, pKi: −log10 of the molar value. Active and inactive are the calls of the source. The calls are words filed in the database; no cut-off is given here.

How the values were obtained:
[1] = Cytotoxicity against human HepG2 cells assessed as intracellular ATP level at 30 uM after 24 hrs by ATPlite assay relative to control; assay type: cell-based; conditions: read-out: Activity
Outline: (§1)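 HepG2 cells seeded 2 × 10^4/well, treated 1 day in DMEM with 0.5% FBS, 2 mM L-glutamine, 1 mM pyruvate. ATP measured by ATPlite luminescence; % of 1% DMSO control (RLU ratio ×100), n = 3.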

[2] = target: T1, Free fatty acid receptor 1 (Homo sapiens, UniProt O14842); assay: Agonist activity at human GPR40 receptor expressed in CHO cells assessed as increase in intracellular calcium level for 90 secs by FLIPR assay in the presence of 0.1% BSA; assay type: functional, cell-based
T1 sequence (O14842 whole entry): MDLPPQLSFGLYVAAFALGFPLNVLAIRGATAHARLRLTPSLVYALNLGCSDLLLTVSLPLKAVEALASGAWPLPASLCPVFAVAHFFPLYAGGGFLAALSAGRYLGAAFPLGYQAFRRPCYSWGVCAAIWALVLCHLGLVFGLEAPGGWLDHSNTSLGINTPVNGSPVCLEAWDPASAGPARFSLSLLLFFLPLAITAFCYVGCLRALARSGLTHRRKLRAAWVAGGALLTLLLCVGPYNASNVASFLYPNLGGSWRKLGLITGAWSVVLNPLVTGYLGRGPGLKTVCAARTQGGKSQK
Outline: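 CHO dhfr cells stably expressing human GPR40 plated overnight, loaded 60 min at 37 °C with Fluo 4 AM (2.5 μg/mL), 2.5 mmol/L probenecid, 0.1% fatty acid-free BSA. Ca2+ rise after compound addition read 90 s; response scaled between vehicle (0%) and 10 μM γ-linolenic acid (100%).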

HepG2 [3] = assay: Induction of apoptosis in human HepG2 cells assessed as caspase 3/7 activity at 30 uM after 24 hrs by caspase Glo assay relative to staurosporine; assay type: cell-based; conditions: hepg2, 24 h
Outline: (§2)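 HepG2 cells seeded 2 × 10^4/well, treated 1 day in DMEM with 0.5% FBS, 2 mM L-glutamine, 1 mM pyruvate. Caspase-Glo 3/7 luminescence; activity = (compound − 1% DMSO)/(30 μM staurosporine − 1% DMSO) ×100, n = 3.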

Rattus norvegicus [4] = assay: Toxicity in rat assessed as adverse effect at 15 to 150 mg/kg, po after 4 weeks; assay type: organism-based; set-up: dose 15-150 mg/kg, route oral; conditions: in vivo, 672 h
Outline: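 Normal rats dosed orally at 15, 50 and 150 mg/kg for 4 weeks; adverse effects recorded.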

Rattus norvegicus [5] = assay: Induction of hypoglycemia in fasted Sprague-Dawley rat assessed as decrease in plasma glucose level below normal fasting level at 30 mg/kg, po; assay type: organism-based; set-up: dose 30 mg/kg, route oral; conditions: in vivo
Outline: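 Eight-week-old male SD rats fasted overnight, grouped by body weight (n = 6), single oral dose in 0.5% methylcellulose vehicle; tail-vein blood before and 0.5, 1, 2, 3 h after dosing; plasma glucose by analyzer, insulin by ELISA; mean ± SD.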

Rattus norvegicus [6] = assay: Insulinotropic activity in po dosed fasted Wistar fatty rat assessed as increase in insulin secretion administered 30 mins prior to glucose-challenge by oral glucose tolerance test relative to vehicle treated control; assay type: functional, organism-based
Outline: (§3)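 Thirteen-week-old female Wistar fatty rats, overnight fasted, grouped on body weight, PG, TG, NEFA (n = 6). Oral dose (0.1–1 mg/kg, 0.5% methylcellulose vehicle) 30 min before oral glucose 1 g/kg; tail-vein blood at 0, 10, 30, 60, 120 min; plasma glucose by analyzer, insulin by RIA.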

[7] = Cytotoxicity against human HepG2 cells assessed as intracellular ATP level at 10 uM after 24 hrs by ATPlite assay relative to control; assay type: cell-based; conditions: read-out: Activity; outline: as §1
HepG2 [8] = assay: Induction of apoptosis in human HepG2 cells assessed as caspase 3/7 activity at 10 uM after 24 hrs by caspase Glo assay relative to staurosporine; assay type: cell-based; conditions: hepg2, 24 h; outline: as §2
[9] = Metabolic stability in human hepatic microsomes; assay type: ADME; conditions: liver microsomes, read-out: Stability
[10] = Lipophilicity, log D of the compound by RP-HPLC analysis; assay type: physicochemical
Rattus norvegicus [11] = assay: Induction of hypoglycemia in fasted Sprague-Dawley rat assessed as increase in insulin secretion level at 30 mg/kg, po after 30 mins; conditions: in vivo, 0.5 h
[12] = target: Free fatty acid receptor 1 (Rattus norvegicus, UniProt Q8K3T4); assay: Displacement of 3-[4-({2',6'-dimethyl-6-[(4-[3H])phenylmethoxy]biphenyl-3-yl}methoxy)phenyl] propanoic acid from rat GPR40 receptor expressed in CHO cell membrane after 90 mins by liquid scintillation counting in the presence of 0.2% BSA; assay type: cell membranes
Chain of Free fatty acid receptor 1 (Rattus norvegicus, UniProt Q8K3T4) (Q8K3T4 whole entry): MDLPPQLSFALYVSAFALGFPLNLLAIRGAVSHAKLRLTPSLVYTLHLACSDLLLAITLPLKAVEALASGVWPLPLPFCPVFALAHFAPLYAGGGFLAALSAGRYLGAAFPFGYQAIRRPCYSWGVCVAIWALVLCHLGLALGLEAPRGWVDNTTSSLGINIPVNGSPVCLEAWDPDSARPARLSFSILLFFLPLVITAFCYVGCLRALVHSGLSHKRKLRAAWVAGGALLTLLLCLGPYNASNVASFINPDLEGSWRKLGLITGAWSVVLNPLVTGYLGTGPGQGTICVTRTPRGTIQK
Outline: (§4)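 Membranes from CHO lines stably expressing human or rat GPR40, buffer 25 mmol/L Tris-HCl pH 7.5, 5 mmol/L EDTA, protease inhibitors, 0.05% CHAPS, 0.2% fatty-acid-free BSA. Tritiated ligand at 2 or 6 nmol/L with graded test compound, 90 min room temperature, GF/C filtration, scintillation counting. Nonspecific binding: 10 μmol/L unlabeled ligand. IC50 by nonlinear regression, Ki = IC50/(1+[L]/Kd).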

Rattus norvegicus [13] = assay: Insulinotropic activity in po dosed fasted Wistar fatty rat assessed as decrease in blood glucose level administered 30 mins prior to glucose-challenge by oral glucose tolerance test relative to vehicle treated control; assay type: functional, organism-based; outline: as §3
[14] = target: T1, Free fatty acid receptor 1; assay: Displacement of 3-[4-({2',6'-dimethyl-6-[(4-[3H])phenylmethoxy]biphenyl-3-yl}methoxy)phenyl] propanoic acid from human GPR40 receptor expressed in CHO cell membrane after 90 mins by liquid scintillation counting in the presence of 0.2% BSA; assay type: cell membranes; outline: as §4
Rattus norvegicus [15] = assay: Insulinotropic activity in fasted Wistar fatty rat assessed as decrease in blood glucose level at 0.3 mg/kg, po administered 30 mins prior to glucose-challenge by oral glucose tolerance test relative to vehicle treated control; assay type: functional, organism-based; set-up: dose 0.3 mg/kg; outline: as §3

For `Cc1cc(OCC2(O)CCS(=O)(=O)CC2)cc(C)c1-c1cccc(CNc2ccc(CCC(=O)O)c(F)c2)c1`, the viability at 24 h, 30 µM [1] was 75.9%, the pEC50 [2] was 7.54 and the Activity (HepG2 [3]) was 0.5%. For the same compound, the Activity (Rattus norvegicus [4]) was “Non-toxic”, the Activity (Rattus norvegicus [5]) was “Non-toxic” and the Activity (Rattus norvegicus [6]) was “Dose-dependent effect”. For the same compound, the viability at 24 h, 10 µM [7] was 88.1%, the Activity (HepG2 [8]) was 0.8% and the microsomal CLint [9] was 2 µL/min/mg. The logD [10] was 2.14, the Activity (Rattus norvegicus [11]) was “Toxic” and the pKi [12] was 8.35. For the same compound, the Activity (Rattus norvegicus [13]) was “Dose-dependent effect”, the pKi [14] was 7.72 and the Activity (Rattus norvegicus [15]) was “Active”.
